VIM-2 inhibitor: VIM-2 metallo-beta-lactamase inhibitors, primary screen, biochemical, epi-absorbance readout, Pseudomonas aeruginosa enzyme; purified VIM-2, nitrocefin hydrolysis, epi-absorbance fluorescence; inhibition, % at 5.6 µM; 290,000 tested, 0.89% active;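 active = inhibition above the mean of all tested compounds plus 3 SD, cutoff set per screening run, cut at about 7.5% in these data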;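 also: red hydrolysis product quenches plate fluorescence so inhibitors raise well fluorescence; 0% = enzyme with DMSO and 100% = DMSO without enzyme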
TMEM16A act: TMEM16A chloride channel activators or potentiators, primary screen, cell-based, HTS; B-score at 10 µM; Anoctamin-1 (Mus musculus), Q8BHY3; HEK293 TMEM16A/YFP-H148Q/I152L, iodide quench fluorescence; stronger effect = lower value; AID 623877, 2012; 340,000 tested, 0.3% active;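 active = fluorescence-ratio B-score plate-corrected deviation score at least 3 library SD below zero, with starting fluorescence score within 5 deviations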;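 also: channel opened by trigger with iodide after compound preincubation; score built on the fluorescence ratio of max minus min over baseline; more negative score means more quench and so TMEM16A activation or potentiation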
ANO1 block: TMEM16A chloride channel inhibitors, primary screen, cell-based, HTS. Anoctamin-1 (Mus musculus), Q8BHY3. HEK293 TMEM16A/YFP iodide influx fluorescence, ionomycin. normalized B-score (activity score, 25-100; higher = stronger inhibition) at 10 µM. 310,000 tested, 1.2% active;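 active = ratio plate-corrected score three or more library SD toward inhibition, starting fluorescence score within five deviations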;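 also: score derived from kinetic fluorescence span divided by baseline fluorescence per well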
CHT PAM: CHT positive allosteric modulators, primary screen, cell-based, membrane potential dye, choline EC20 | CHT-expressing cells; stronger effect = higher value; LV-AA mutant CHT in HEK293 cells | 310,000 tested, 0.49% active | AID 488977, 2010 | High affinity choline transporter 1 (Homo sapiens), Q9GZV3 | B-score at 10 µM;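 active = initial fluorescence not abnormally high and integrated response B-score, plate-corrected, over 3 SD above library mean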
Target sequence (Q9GZV3 whole entry, looked up): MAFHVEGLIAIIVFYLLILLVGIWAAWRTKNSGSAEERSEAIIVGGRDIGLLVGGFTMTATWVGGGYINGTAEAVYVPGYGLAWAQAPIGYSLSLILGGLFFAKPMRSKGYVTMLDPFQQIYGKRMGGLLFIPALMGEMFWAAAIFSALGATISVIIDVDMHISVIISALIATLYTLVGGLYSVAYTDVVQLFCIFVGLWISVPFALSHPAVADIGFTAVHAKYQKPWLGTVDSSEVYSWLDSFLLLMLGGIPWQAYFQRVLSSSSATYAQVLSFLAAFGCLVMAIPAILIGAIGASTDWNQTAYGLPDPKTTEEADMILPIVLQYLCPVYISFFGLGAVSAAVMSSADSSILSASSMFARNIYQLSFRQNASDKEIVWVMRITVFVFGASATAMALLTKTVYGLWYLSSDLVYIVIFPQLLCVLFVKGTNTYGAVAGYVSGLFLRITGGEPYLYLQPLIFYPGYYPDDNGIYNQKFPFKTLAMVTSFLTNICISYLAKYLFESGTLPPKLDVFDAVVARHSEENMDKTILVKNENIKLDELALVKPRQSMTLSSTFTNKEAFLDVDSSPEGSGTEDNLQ
IMP-1 inh: IMP-1 metallo-beta-lactamase inhibitors, primary screen, biochemical, epi-absorbance readout, Pseudomonas aeruginosa enzyme | 290,000 tested, 0.45% active | inhibition, % at 5.6 µM | metallo-beta-lactamase IMP-1 (Pseudomonas aeruginosa) | purified IMP-1, nitrocefin hydrolysis, epi-absorbance fluorescence;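 active = inhibition above the mean plus 3 SD of all compounds in the same screening run, cut at about 4.5% in these data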;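 also: 0% = IMP-1 with DMSO and 100% = DMSO wells lacking enzyme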
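System: purified IMP-1 / Input: IMP-1 dispensed at 0.2 nM / Medium: 50 mM HEPES pH 7.1, 50 µM ZnSO4, 0.05% Brij 35 / Timing: 15 min enzyme–compound preincubation, then 25 min nitrocefin reaction, 25 °C / Technique: plate fluorescence quenching by hydrolysis product, ex 480/em 530 nm / Repeats: singlicate testing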
CHT block: inhibitors of human choline transporter CHT | High affinity choline transporter 1 (Homo sapiens), Q9GZV3 | CHT-expressing cells, membrane potential dye, choline response; stronger effect = lower value | B-score at 10 µM | 310,000 tested, 0.86% active | AID 488975, 2010;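 active = B-score over 3 SD under the library average, and starting fluorescence ratio not unusually high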;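 also: choline stimulus applied at its EC90 after an EC20 pre-addition; B-score computed on integrated fluorescence ratio after choline addition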
TMEM16A reconf: TMEM16A chloride channel inhibitors, confirmation, cell-based, re-confirmation; inhibition, % at 10 µM; 2,300 tested, 39% active; shares compounds with ANO1 block; HEK293 TMEM16A/YFP-H148Q, iodide quench fluorescence; ionomycin added to raise cell calcium; AID 652189, 2013;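 active = mean duplicate percent inhibition, scaled so buffer wells are 0 and the reference blocker 100, over three buffer SD above buffer mean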
HEK293 Ca mobil: calcium mobilization in TMEM16A/YFP HEK293 cells, confirmation, counter-screen for TMEM16A inhibitor project; shares compounds with ANO1 block; Fluo4 calcium mobilization; calcium response (% of ionomycin), % at 10 µM; 2,300 tested, 2% active;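 active = duplicate-averaged calcium signal over 20% of the ionomycin maximum, relative to buffer baseline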;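 also: each well's signal is peak minus trough fluorescence divided by its pre-addition baseline; 0% = buffer wells and 100% = ionomycin wells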
Parental YFP cnt: iodide YFP quench changes in parental YFP-HEK293, counter-screen for TMEM16A inhibitor project, cell-based; AID 652233, 2013; shares compounds with ANO1 block; 2,300 tested, under 10 active; ionomycin; YFP ratio F(max-min)/F0 at 10 µM;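 active = yellow fluorescent protein signal ratio exceeding the buffer control mean by over 5 SD of those controls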;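 also: ratio is mean of duplicate wells from kinetic YFP trace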
ClC-1 rat inh: ClC-1 chloride channel inhibition, selectivity assay for TMEM16A inhibitor project, cell-based, voltage-dependent ClC-1 | ratio percent, % at 10 µM | 2,300 tested, under 10 active | CHO ClC-1-YFP, iodide influx fluorescence quench; iodide control reads 0, buffer control 100 | shares compounds with ANO1 block;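 active = duplicate-mean ratio percent above the mean of iodide-only control wells, which defines zero, plus 5 of their SD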;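 also: higher percent means stronger block of ClC-1 iodide influx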
Numbers without * were called inactive; i = inactive; . = no result shown. This is a sample that favours compounds with a hit; in the whole collection about 3.4% have one here.

SMILES	VIM-2 inhibitor	TMEM16A act	ANO1 block	CHT PAM	IMP-1 inh	CHT block	TMEM16A reconf	HEK293 Ca mobil	Parental YFP cnt	ClC-1 rat inh
CC(=O)c1ccc(C(=O)N2CCC(CO)(Cc3cccc(C(F)(F)F)c3)CC2)cc1	-0.6	i	100*	i	-1.5	i	i	i	-1.23	-5.5
CCOc1ccc(CCNC(=O)CSCC(=O)Nc2cccc(C)c2)cc1OCC	.	i	i	i	.	i	.	.	.	.
C1CCC(NC2=NCCC2)CC1	-1.7	i	100*	i	-1.8	i	i	i	-1.1	-4.5
OCc1cccc(Nc2ncnc3sc4c(c23)CCCCC4)c1	-0.9	i	i	i	-4.0	i	.	.	.	.
COc1c(C(O)CC(C)C)ccc2c1C(=O)OCc1cc(C)cc(O)c1O2 (configuration not stated)	-0.7	i	25*	i	-1.6	i	21.5%*	i	-0.968	-12.5
COCC(=O)N1CCCC(C(=O)c2ccc(-c3ccccc3)c(F)c2)C1 (configuration not stated)	-2.9	i	i	i	-2.0	i	.	.	.	.
O=C1C=C(Nc2cccnc2)c2ccccc2C1=O	.	i	.	.	.	.	.	.	.	.
COc1ccc(OC)c(NC(=O)CCN2CC(C)CC(C)C2)c1 (configuration not stated)	0.7	i	i	i	0.2	i	.	.	.	.
O=C(C[C@@H]1C/C=C/CCCC(=O)O[C@H](c2ccccc2)CNC1=O)N[C@H](CO)Cc1ccccc1	.	i	.	.	.	.	.	.	.	.
COC(=O)c1ccc(CNC(=O)COC(=O)CC23CC4CC(CC(Br)(C4)C2)C3)cc1	0.1	i	25*	i	-1.0	i	i	i	-0.921	-11.5
Cc1ccc(Cl)cc1N1CCN(C(=O)COc2ccc(S(=O)(=O)NC(C)C)cc2)CC1	-1.1	i	25*	i	-0.1	i	i	i	-0.848	-13.0
Cc1ccc(S(=O)(=O)N2CCN(c3ccnc4cc(Cl)ccc34)CC2)cc1	10.2*	i	100*	i	-0.4	i	i	i	-1.25	-14.0
Cc1cc(C)cc(N2CCCn3c2nc2c3c(=O)[nH]c(=O)n2C)c1	3.2	i	i	i	-2.8	i	.	.	.	.
Cc1ccccc1NC(=O)c1nc(S(C)(=O)=O)ncc1Cl	-1.5	i	i	i	-3.6	i	.	.	.	.
CSc1nc(-c2ccc(Cl)cc2Cl)[nH]c(=O)c1C#N	-5.4	i	25*	i	-1.6	i	49.5%*	i	-1.11	-8.0
O=C(O)CCCN1C(=O)/C(=C\c2ccc(-c3nc4ccccc4s3)o2)SC1=S	0.3	i	25*	i	2.7	i	24.0%*	i	-1.07	-9.5
O=C(Nc1ccccc1N1CCCCC1)c1ccccc1F	-3.1	i	25*	i	-3.5	i	i	i	-0.912	-4.5
CC(=O)N1CCN(c2ccc(NC(=O)c3ccc4c(c3)OCCO4)cc2Cl)CC1	-3.4	i	i	i	-1.9	i	.	.	.	.
Cc1[nH]c2ccccc2c1C(=O)C(=O)NCc1ccncc1	-1.7	i	i	i	-3.6	i	.	.	.	.
O=S(=O)(c1ccccc1)N1CCN(CCc2ccccc2)CC1	-0.3	i	i	i	-1.3	i	.	.	.	.
CC(C)(C)OC(=O)NCCc1nnc(SCc2ccccc2)o1	-0.2	i	i	i	-2.2	i	.	.	.	.
CC1CCCCN1c1ccc(N)cc1C(N)=O (configuration not stated)	-0.5	i	i	i	-2.8	i	.	.	.	.
CCOC(=O)CCc1c(C)c2ccc(OC(C)C(=O)OCC)c(C)c2oc1=O (configuration not stated)	-0.9	i	100*	i	-1.3	i	33.5%*	i	-0.983	-29.0
O=C(CSc1ccc(Cl)cc1Cl)N1CCC(c2nc3ccccc3s2)CC1	-0.2	i	100*	i	-3.0	i	i	i	-0.977	-6.0
O=C(CN1C(=O)C(=O)N(C2CCCC2)C1=O)Nc1ccc([N+](=O)[O-])cc1	.	i	.	.	.	.	.	.	.	.
SMILES	VIM-2 inhibitor	TMEM16A act	ANO1 block	CHT PAM	IMP-1 inh	CHT block	TMEM16A reconf	HEK293 Ca mobil	Parental YFP cnt	ClC-1 rat inh
Cc1cc(-c2ccc(Cl)cc2Cl)c(C#N)c(=O)[nH]1	1.2	i	i	i	-0.2	i	.	.	.	.
CC1(C)C(CO)=CC(=O)C2=C1SCC(=O)N2	-4.1	i	100*	i	-3.8	i	i	i	-1.08	1.5
CCOC(=O)c1nnn(-c2nonc2-n2cccc2)c1CN1CCC(C)CC1	-1.8	.	100*	i	0.2	i	17.5%*	i	-1.2	-3.0
COc1ccc(OC)c(S(=O)(=O)Nc2ccccc2C(F)(F)F)c1	-5.3	i	i	i	-0.3	i	.	.	.	.
O=C(Nc1ccc2oc(-c3ccccc3F)nc2c1)c1cncc(Br)c1	-1.2	i	i	i	-1.6	i	.	.	.	.
Cc1ccc(NC(=O)CSC2=C(C#N)C(c3ccco3)CC(=O)N2)cc1 (configuration not stated)	-1.6	i	25*	i	-1.9	i	i	i	-1.05	-12.0
Cc1ccc(-n2cccc2/C=C2/C(=N)N3C(=NC2=O)SN=C3S(C)(=O)=O)cc1Cl	-0.2	i	i	i	-0.7	i	.	.	.	.
O=C(NCc1cccs1)C1CCN(c2nccs2)CC1	-3.1	i	i	i	-2.5	i	.	.	.	.
CC(NC(=S)NC1CCCCC1)c1ccc(C(C)(C)C)cc1 (configuration not stated)	-6.7	i	25*	i	-3.5	i	i	i	-0.777	2.5
COC(=O)[C@H](CC(C)C)NC(=O)NC1CCCCC1C (some centres not stated)	-2.5	i	25*	i	-4.3	i	i	i	-1.05	-10.0

Screening results deposited in PubChem by several laboratories.
